Screening results deposited in PubChem BioAssay by several laboratories.
Insulin prom inh – TRM-6 insulin promoter activity inhibition; 130,000 tested, 0.9% active; TRM-6 cells (human fetal islet line), insulin promoter-eGFP reporter, imaging; reporter expression induced with tamoxifen; AID 1273; inhibition, % at 2 µM;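 active means inhibition above the mean plus 3 SD, with well images judged a real hit on visual review, cut at about 60% in these data, passing the limit was not always enough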
HMGR II inh – blocks class II HMG-CoA reductase of Enterococcus faecalis | purified E. faecalis HMGR, NADPH absorbance 340 nm kinetic | inhibition, % at 10 µM | 190,000 tested, 0.41% active;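 active means inhibition above a set limit, the median over all tested compounds plus 3 SD, cut at about 9.5% in these data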;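 further: enzyme runs in reverse so mevalonate oxidation gives rising NADPH absorbance; 0% = complete reaction with DMSO and 100% = background rate lacking mevalonate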
Yeast lifespan up – yeast lifespan extension | S. cerevisiae growth with nicotinamide, OD615; deaD strain in restrictive glucose medium | inhibition of the nicotinamide effect, % at 10 µM | 130,000 tested, 0.68% active | AID 775;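 active means inhibition above a set limit, placed 3 SD over the median of all compounds, cut at about 26% in these data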;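 further: 0% = nicotinamide-treated wells and 100% = cells grown without nicotinamide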
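Assay system: engineered S. cerevisiae DeaD replicative-lifespan strain, galactose-grown log-phase cells; Buffer or medium: CSMM-D glucose medium, restrictive; Probe or stimulus: nicotinamide 1.5 mM; Compound: single dose 10 µM compound, 0.25% DMSO; Schedule: 4 h preincubation then 48 h treatment at 30 °C; Technique: OD615 measurement.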
RAM inhibit – blocks the yeast RAM network. S. cerevisiae dse1pr::URA3 reporter, 5-FOA growth OD615, 2 d; analog-sensitive cbk1-as2 kinase mutant strain. inhibition, % at 50 µM. 190,000 tested, 1.8% active. AID 868;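 active means inhibition above a set limit, 3 SD over mean compound inhibition, cut at about 8.4% in these data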;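 further: 0% = DMSO-only wells with no growth and 100% = 10 µM 1-NA-PP1 full growth; inhibition rescues growth on 5-FOA so higher OD means more RAM inhibition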
BB579 growth dn – yeast BB579 growth reduction in restrictive medium; S. cerevisiae BB579 growth, OD615, 48 h; inhibition, % at 10 µM; 140,000 tested, 0.51% active;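 active means inhibition above a set limit, 3 SD over the mean compound inhibition, cut at about 44% in these data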
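Material: Saccharomyces cerevisiae DeaD strain BB579, replicative lifespan model yeast; buffer or medium: CSMM-D restrictive synthetic medium containing dextrose (glucose); compound: 10 µM single dose, DMSO 0.25%; timing: 48 h compound exposure at 30 °C after 4 h preincubation; signal: turbidity as optical density at 615 nm; benchmarks: positive control amphotericin B 10 µg/mL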
An asterisk follows results filed as active; i = inactive; . = no result shown; + = active, no number. Rows were chosen to be rich in hits. Some 3.7% of all compounds tested hit in one or more screens of this group.

SMILES	Insulin prom inh	HMGR II inh	Yeast lifespan up	RAM inhibit	BB579 growth dn
CC(C)C(=O)N(c1ccc2oc(=O)sc2c1)S(=O)(=O)c1ccccc1	-25	-2	0	11*	-42
COC(=O)Cn1c(=NC(=O)c2ccc([N+](=O)[O-])s2)sc2cc(Br)ccc21	-25	-1	-1	-2	-23
O=C(CCC(=O)OCC(=O)c1ccc(-c2ccccc2)cc1)Nc1cccc2cccnc12	-15	-5	-18	10*	-55
COc1cc2c(cc1NC(=O)c1cccc(Br)c1)CCCC2	17	0	4	9.3*	-44
CC(C)C1C(c2ccccc2)N(C)C(c2ccccc2)CC1(O)c1ccccc1 (stereo not given)	.	0	46*	0	-69
O=C(Nc1ccccc1)N1CC=C(c2ccccc2)CC1	75*	0	-11	0	-9
O=C(N/C(=C/c1cn(-c2ccccc2)nc1-c1ccccc1)C(=O)N1CCOCC1)c1ccc(Cl)cc1Cl	-42	-5	6	8.9*	-63
O=C(CCN1CCOCC1)NNC(=S)NC(=O)c1ccc(Br)cc1	57	3	.	1	.
Cc1ccc2[nH]c3c(=O)n(N)c(C)nc3c2c1	94*	-4	.	0	.
O=S(=O)(Nc1ccc(N2CCCCC2)cc1)c1ccc(F)c(F)c1	6	-8	1	2	-9
CC(C)(C)N(Cc1ccccc1)C(=O)COC(=O)Cn1cnc2ccccc2c1=O	-9	7	.	0	.
CC1C(c2ccccc2)N(C)C(c2ccccc2)C(C)C1(O)C#Cc1ccccc1 (stereo not given)	10	-1	23	1	-43
O=C(Nc1ccc(Cc2ccncc2)cc1)C1CCC(N2C(=O)C3CCCCC3C2=O)CC1 (stereo not given)	35	-5	.	0	.
CC(=O)Nc1ccc(NC(=O)CSc2nnc3c4ccccc4n(C)c3n2)cc1	-18	-1	.	8.5*	.
CCN(CC)C(=O)c1sc(NC(=O)C(Sc2ccccc2)c2ccccc2)c(C(=O)OC(C)C)c1C (stereo not given)	-4	-4	-9	9.6*	-51
O=C(NCC1COc2ccccc2O1)c1ccccc1 (stereo not given)	-257	-2	-10	0	-29
CCOc1ccccc1N1CC(C(=O)Nc2c(C)n(C)n(-c3ccccc3)c2=O)CC1=O (stereo not given)	.	6	.	1	.
Cc1noc(NS(=O)(=O)c2ccc(N/C=C\C(=O)c3ccncc3)cc2)c1C	0	-4	24	4	-29
CCN(c1ccccc1)S(=O)(=O)c1ccc(C(=O)OC(C)C(=O)NCCC2=CCCCC2)cc1 (stereo not given)	5	0	3	9.0*	-12
CC(C)Sc1nc2ccccc2n1CC(=O)NCc1ccc2c(c1)OCO2	91*	-5	-16	2	-31
O=C(COC(=O)CNC(=O)c1ccc2c(c1)OCO2)Nc1ncc(Cl)cc1Cl	.	2	.	1	.
COc1ccccc1CC(=O)Nc1ccc2nc(C)sc2c1	.	-1	-6	0	2
COc1ccc(-c2noc(CSc3nnc(-c4ccncc4)n3-c3ccc(F)cc3)n2)cc1OC	16	-1	148*	0	-50
CCN1/C(=C/c2ccc3cc(C)ccc3[n+]2CC)Sc2ccccc21	-170	-7	-11	-3	98*
O=C(Cc1ccc(F)cc1)Nc1cccc(-c2ccc3nncn3n2)c1	.	-5	.	3	.
SMILES	Insulin prom inh	HMGR II inh	Yeast lifespan up	RAM inhibit	BB579 growth dn
O=C(COC(=O)Cc1ccc(S(=O)(=O)N2CCCCC2)s1)Nc1ccc2c(c1)OCO2	44	-5	-15	9.4*	-30
O=c1c(-c2ccc(Cl)cc2)[n+]([O-])c2ccccc2n1O	-44	-6	-15	1	100*
O=C1CCC(CCC(=O)N2CCCC(C(=O)c3cccc(C(F)(F)F)c3)C2)=NN1 (stereo not given)	.	-3	.	0	.
O=c1cc(C(F)(F)F)[nH]c2c(C(F)(F)F)cccc12	-32	-7	-1	-2	90*
O=C(COC(=O)C1CC(=O)N(Cc2ccccc2)C1)c1ccc(F)cc1 (stereo not given)	27	-3	.	0	.
Cc1cc([N+](=O)[O-])ccc1NC(=O)C[n+]1ccc(N(C)C)cc1	15	-4	.	1	.
CSCCC(NS(=O)(=O)c1ccc(Br)cc1)C(=O)OCC(=O)NC1CC1 (stereo not given)	83*	-2	.	0	.
O=C(Nc1nnc(SCc2ccc(F)cc2)s1)c1ccc2c(c1)C(=O)N(c1ccccc1Cl)C2=O	.	-7	.	3	.
CCn1c(SCC(=O)Nc2nc3ccccc3s2)nnc1-c1ccc(OC)cc1	5	-4	-3	9.8*	-19
O=C(CSc1nnc(CCCN2C(=O)c3cccc4cccc(c34)C2=O)n1-c1ccccc1)NCCCN1CCOCC1	-144	-4	7	-1	-19
O=S(=O)(Nc1nc2cc3c(cc2nc1Cl)OCCO3)c1ccccc1	.	-2	.	0	.
O=C(N=Nc1ccc(NOC(=O)c2ccccc2Br)cc1)c1ccccc1O	.	0	.	11*	.
O=C1c2ccccc2-c2c1cccc2C(=O)N1CCOCC1	i	-4	.	1	-17
COc1cc(-c2nnc(SCc3ccccc3Cl)o2)cc(OC)c1OC	.	-7	-8	11*	-81
CO/N=C(/C)CCS(=O)(=O)c1ccccc1	-7	-2	.	1	.
Cc1cc(N2C(=O)CC(Cc3ccccc3)C2=O)no1 (stereo not given)	67	-3	+	4	-9
COc1ccc(-c2csc(NC(=S)NC(=O)/C=C/c3ccco3)n2)cc1OC	-28	0	4	9.7*	-18
O=C1c2ccccc2NC(c2ccc(-c3cccc([N+](=O)[O-])c3)o2)N1O (stereo not given)	38	2	2	1	27
O=C(CS(=O)(=O)c1cn(Cc2cccc(F)c2)c2ccccc12)N1CCOCC1	.	5	-5	9.3*	-12
N=c1sccn1CC(=O)Nc1ccccc1Sc1ccccc1	.	-1	.	3	.
COc1cc(/C=c2\sc3nc(-c4ccncc4)nn3c2=O)ccc1OC(C)=O	0	-1	33*	1	-39
COCCCNC(=O)c1c(N)n(-c2ccc(S(N)(=O)=O)cc2)c2nc3ccccc3nc12	4	-2	-8	7	-35
Cn1c(NCCCO)nc2c1c(=O)n(Cc1ccccc1F)c(=O)n2C	-147	0	-10	-1	-9
C/C(=N\Nc1ccc(Cl)c(Cl)c1)c1ccc(-n2ccnc2)cc1	5	0	-10	-1	95*
CC(/C=N/n1c(COc2ccccc2)n[nH]c1=S)=C\c1ccccc1	-34	-1	-11	8.4*	-2
CCNc1nc(NCC)nc(SCCOC(=O)c2ccccc2)n1	72	4	.	1	-11
COc1cc(S(=O)(=O)Nc2ccccc2C)ccc1NC(=O)c1ccncc1	.	16*	.	1	.
Cc1ccc2nc(/C(C#N)=N/O)[nH]c2c1	-14	2	11	2	-24
